In ChEMBL document CHEMBL1155974, “The nucleoside analogue D-carba T blocks HIV-1 reverse transcription” (J Med Chem, 2009):
Values belong to the molecule of their own block, whether it stands above or below them. The source made the active and inactive calls. The calls are words filed in the database; no cut-off is given here.

Columns and labels:
[1] = biological target: Human immunodeficiency virus type 1 reverse transcriptase (Human immunodeficiency virus 1) (UniProt Q72547); assay: Inhibition of HIV1 reverse transcriptase-mediated viral DNA synthesis at 10 uM by PAGE
[2] = Inhibition of HIV1 reverse transcriptase M41L/D67N/K70R/T215Y/K219Q mutant-mediated viral DNA synthesis in human HOS cells assessed as luciferase activity treated 3 hrs before infection measured after 48 hrs by luminescence assay; type: cell-based; conditions: Human immunodeficiency virus 1, HOS
Method in brief: (§1)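 Single-cycle infection with a VSV-G-pseudotyped, Env-deleted HIV-1 luciferase vector carrying wt or NRTI-resistant RT, made by calcium phosphate transfection of 293 cells, harvested at 48 h and diluted 1:5. HOS or HSV-TK-expressing HOS 313 cells were seeded at 4000/well, pretreated with compound for 3 h, then infected for 48 h. Luciferase was normalized to untreated infection of the same RT variant. IC50 came from a four-parameter sigmoidal fit.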

[3] = Inhibition of HIV1 reverse transcriptase M41L/D67N/K70R/T215Y/K219Q mutant-mediated viral DNA synthesis in human HOS-313 cells expressing HSV thymidine kinase assessed as luciferase activity treated 3 hrs before infection measured after 48 hrs by luminescence assay; type: cell-based; conditions: Human immunodeficiency virus 1, HOS-313; method in brief: as §1
[4] = Inhibition of HIV1 reverse transcriptase SSGR/T215Y mutant-mediated viral DNA synthesis in human HOS cells assessed as luciferase activity treated 3 hrs before infection measured after 48 hrs by luminescence assay; type: cell-based; conditions: Human immunodeficiency virus 1, HOS; method in brief: as §1
[5] = Inhibition of HIV1 reverse transcriptase SSGR/T215Y mutant-mediated viral DNA synthesis in human HOS-313 cells expressing HSV thymidine kinase assessed as luciferase activity treated 3 hrs before infection measured after 48 hrs by luminescence assay; type: cell-based; conditions: Human immunodeficiency virus 1, HOS-313; method in brief: as §1
[6] = biological target: Human immunodeficiency virus type 1 reverse transcriptase (Human immunodeficiency virus 1) (UniProt Q72547); assay: Ratio of IC50 for inhibition of HIV1 wild type reverse transcriptase-mediated viral DNA synthesis in human HOS cells to IC50 for inhibition of HIV1 wild type reverse transcriptase-mediated viral DNA synthesis in human HOS-313 cells expressing HSV thymidine kinase; type: cell-based
Method in brief: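 VSV-G-pseudotyped single-round HIV-1 luciferase vector (wt RT) made in 293 cells. HOS or HSV-TK-expressing HOS 313 cells, 4000/well, were pretreated 3 h with compound, infected 48 h, and luminescence read. Activity was normalized to untreated infections, and IC50 was taken from a four-parameter sigmoidal fit in each line.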

HIV-1 M:B_Lai = assay: Antiviral activity against HIV1 LAI infected in human TZM cells assessed as inhibition of viral replication; type: functional, organism-based; conditions: Human immunodeficiency virus 1, LAI
Method in brief: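 Single-cycle inhibition assay in TZM (HeLa-derived indicator) cells infected with replication-competent wild-type HIV-1 LAI across a range of compound concentrations; IC50 reported.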

TZM [7] = assay: Cytotoxicity against human TZM cells up to 10 uM after 48 hrs by XTT assay
[8] = Cytotoxicity against human GHOST cells up to 10 uM after 48 hrs by XTT assay
[9] = Cytotoxicity against human Hut/CCR5 cells up to 10 uM after 48 hrs by XTT assay; conditions: hut/ccr5, 48 h
TZM [10] = assay: Cytotoxicity against human TZM cells at 5% (w/v) after 48 hrs by XTT assay; type: cell-based
Method in brief: (§2)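 Cells (TZM, GHOST, HuT-CCR5) incubated 48 h with five dilutions of compound; XTT substrate then added for a further 4–5 h, and viability read from conversion of the dye by live cells. Hydroxypropyl-β-cyclodextrin served as positive control for killing.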

[11] = Cytotoxicity against human GHOST cells at 5% (w/v) after 48 hrs by XTT assay; type: cell-based; method in brief: as §2
[12] = Cytotoxicity against human Hut/CCR5 cells at 5% (w/v) after 48 hrs by XTT assay; type: cell-based; conditions: hut/ccr5, 48 h; method in brief: as §2
[13] = biological target: Human immunodeficiency virus type 1 reverse transcriptase (Human immunodeficiency virus 1) (UniProt Q72547); assay: Inhibition of HIV1 reverse transcriptase-mediated viral DNA synthesis at 5 uM using TA template by PAGE in presence of thymidine triphosphate
Method in brief: (§3)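 Competition primer-extension: labeled primer on DNA or RNA template of identical sequence (RNA reactions supplemented with RNase inhibitor), HIV-1 RT (1.0 µg), 10.0 µM each dATP/dCTP/dGTP. TTP:analog triphosphate at 1:5 or 1:1, totalling 10.0 µM; 37°, timed intervals, EDTA stop, 15% sequencing gel to score pausing.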

[14] = biological target: Human immunodeficiency virus type 1 reverse transcriptase (Human immunodeficiency virus 1) (UniProt Q72547); assay: Inhibition of HIV1 reverse transcriptase-mediated viral DNA synthesis at 5 uM using UA template by PAGE in presence of thymidine triphosphate; method in brief: as §3

- inhibition [1]: inactive
SMILES: Cc1cn([C@H]2C[C@H](O)[C@@H](COP(=O)(O)OP(=O)(O)OP(=O)(O)O)O2)c(=O)[nH]c1=O

SMILES: Cc1cn([C@@H]2C[C@H](CO)[C@@H](O)C2)c(=O)[nH]c1=O
- IC50 [2]: 1300 nM
- IC50 [3]: 870 nM
- IC50 [4]: 4600 nM
- IC50 [5]: 1000 nM
- Ratio IC50 [6]: 4
- IC50 (HIV-1 M:B_Lai): 50 nM
- Activity (TZM [7]): Non-toxic
- Activity [8]: Non-toxic
- Activity [9]: Non-toxic

SMILES: CC(O)COC[C@H]1O[C@@H]2O[C@H]3[C@H](O)[C@@H](O)[C@@H](O[C@H]4[C@H](O)[C@@H](O)[C@@H](O[C@H]5[C@H](O)[C@@H](O)[C@@H](O[C@H]6[C@H](O)[C@@H](O)[C@@H](O[C@H]7[C@H](O)[C@@H](O)[C@@H](O[C@H]8[C@H](O)[C@@H](O)[C@@H](O[C@H]1[C@H](O)[C@H]2O)O[C@@H]8COCC(C)O)O[C@@H]7COCC(C)O)O[C@@H]6COCC(C)O)O[C@@H]5COCC(C)O)O[C@@H]4COCC(C)O)O[C@@H]3COCC(C)O (stereo partly drawn) [2-HYDROXYPROPYL-BETA-CYCLODEXTRIN]
- Activity (TZM [10]): > 50%
- Activity [11]: > 50%
- Activity [12]: > 50%

SMILES: Cc1cccc2c1OP(=O)(OC[C@H]1C[C@@H](n3cc(C)c(=O)[nH]c3=O)C[C@@H]1O)OC2 (some centres not stated)
- Activity (TZM [7]): Non-toxic
- Activity [8]: Non-toxic
- Activity [9]: Non-toxic

SMILES: Cc1cn([C@H]2C[C@H](N=[N+]=[N-])[C@@H](CO)O2)c(=O)[nH]c1=O [ZIDOVUDINE]
- IC50 [2]: 20.1 nM
- IC50 [4]: 39.6 nM

- inhibition [1]: Active
SMILES: Cc1cn([C@H]2CC[C@@H](COP(=O)(O)OP(=O)(O)OP(=O)(O)O)O2)c(=O)[nH]c1=O

- inhibition [1]: Active
- inhibition [13]: inactive
- inhibition [14]: Active
SMILES: Cc1cn([C@@H]2C[C@H](COP(=O)(O)OP(=O)(O)OP(=O)(O)O)[C@@H](O)C2)c(=O)[nH]c1=O
